In ChEMBL document CHEMBL4145622, “Banksialactones and Banksiamarins: Isochromanones and Isocoumarins from an Australian Fungus, Aspergillus banksianus” (2018):
Converted amounts (≈) assume the structure as drawn. The source made the active and inactive calls. No cut-off for these calls is given here.

Assays:
[1] = test system: Tritrichomonas suis; test: Antiprotozoal activity against Tritrichomonas foetus KV1; assay type: functional
In short: (§1)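 Trophozoites seeded at 4 × 10^4 cells/mL in medium containing tryptone, yeast extract, glucose, L-cysteine, phosphates, ascorbic acid, FeSO4 and 10% newborn calf serum. Compound range 100 to 0.05 μg/mL in 1% DMSO. Plates held anaerobically at 37 °C.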

[2] = test system: Bacillus spizizenii; test: Antibacterial activity against Bacillus subtilis ATCC 6633 after 48 hrs by resazurin dye based assay; assay type: functional; conditions: for MIC: ATCC 6633, 48 h
In short: (§2)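 Bacteria pre-grown 24 h in nutrient broth at 28 °C, 100−250 rpm, diluted to 0.01 absorbance unit per mL. Inoculated into wells of compound dispersed in nutrient agar with resazurin (12.5 μg/mL). Test range 100 to 0.05 μg/mL (2-fold dilutions, 1% DMSO). Incubated 48 h at 28 °C. MIC read visually by blue-to-pink colour change.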

[3] = test system: Escherichia coli; test: Antibacterial activity against Escherichia coli ATCC 25922 after 48 hrs by resazurin dye based assay; assay type: functional, organism-based; in short: as §2
[4] = test system: Candida albicans; test: Antifungal activity against Candida albicans ATCC 10231 after 48 hrs by bromocresol green dye based assay; assay type: functional, organism-based
In short: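 C. albicans grown 24 h in 1% malt extract broth, 250 rpm, 24 °C, diluted to 0.005 absorbance unit per mL. Inoculated onto compound in malt extract agar with bromocresol green (50 μg/mL). Test range 100 to 0.05 μg/mL in 1% DMSO. Incubated 24 °C, 48 h. MIC read visually by blue-to-yellow colour change.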

[5] = species: Mus musculus; test: (§3) Cytotoxicity against mouse NS1 cells after 48 hrs by resazurin dye based assay; assay type: functional
In short: (§4)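 NS-1 myeloma cells seeded at 50 000 cells/mL in DMEM + 10% FBS + 1% penicillin/streptomycin, 37 °C, 5% CO2. Compound range 100 to 0.05 μg/mL (2-fold dilutions, 1% DMSO). Resazurin (250 μg/mL, 10 μL) added at 48 h, then incubated a further 48 h. MIC end point read visually.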

[6] = test system: Saccharomyces cerevisiae; test: Antifungal activity against Saccharomyces cerevisiae ATCC 9763 up to 100 ug/ml 48 hrs by bromocresol green dye based assay; assay type: functional, organism-based
In short: (§5)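 S. cerevisiae grown 24 h in 1% malt extract broth, 250 rpm, 24 °C, diluted to 0.03 absorbance unit per mL. Inoculated onto compound in malt extract agar with bromocresol green (50 μg/mL). 2-fold series from 100 to 0.05 μg/mL in 1% DMSO. Incubated at 24 °C for 48 h. MIC read visually by blue-to-yellow colour change.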

[7] = as §3; assay type: functional; in short: as §4
[8] = test system: Saccharomyces cerevisiae; test: Antifungal activity against Saccharomyces cerevisiae ATCC 9763 after 48 hrs by bromocresol green dye based assay; assay type: functional; conditions: ATCC 9763, 48 h; in short: as §5
[9] = test system: Tritrichomonas suis; test: Antiprotozoal activity against Tritrichomonas foetus KV1 up to 100 ug/ml; assay type: functional, organism-based; in short: as §1
[10] = test system: Bacillus spizizenii; test: Antibacterial activity against Bacillus subtilis ATCC 6633 up to 100 ug/ml 48 hrs by resazurin dye based assay; assay type: functional, organism-based; in short: as §2
[11] = species: Mus musculus; test: Cytotoxicity against mouse NS1 cells up to 100 ug/ml 48 hrs by resazurin dye based assay; assay type: functional, cell-based; in short: as §4

Compound	Activity [1]	Activity [2]	Activity [3]	Activity [4]	Activity [5]	also measured
COC(=O)Nc1nc2cc(C(=O)c3ccccc3)ccc2[nH]1 [MEBENDAZOLE]						MIC [1]: 1.6 µg/mL (≈ 5.42 µM)
COc1cc(O)c2c(c1C)[C@](C)(O)[C@H](C)OC2=O	inactive	inactive	inactive	inactive	inactive	
COc1cc(O)c2c(c1C)[C@H](C)[C@](O)(COC(=O)c1c(C)cc3c(c1O)C(=O)c1c(O)cc(O)cc1C3=O)OC2=O			inactive	inactive		Activity [6]: inactive; MIC [1]: 12.5 µg/mL (≈ 22.1 µM); MIC [2]: 25 µg/mL (≈ 44.3 µM); MIC [7]: 100 µg/mL (≈ 177 µM)
COc1cc(O)c2c(c1C)[C@H](C)[C@](O)(CO)OC2=O	inactive	inactive	inactive	inactive	inactive	
Clc1ccccc1C(c1ccccc1)(c1ccccc1)n1ccnc1 [CLOTRIMAZOLE]						MIC [8]: 0.2 µg/mL (≈ 0.58 µM)
COc1cc(O)c2c(c1C)[C@H](C)[C@](O)(CSCC(O)C(=O)O)OC2=O (some centres not stated)	inactive	inactive	inactive	inactive	inactive	
COc1cc(O)c2c(c1C)[C@H](C)[C@H](CO)OC2=O	inactive	inactive	inactive	inactive	inactive	
O=c1[nH]cc(F)c(=O)[nH]1 [FLUOROURACIL]						MIC [7]: 0.8 µg/mL (≈ 6.15 µM)
COc1cc(O)c2c(c1C)[C@H](C)[C@](O)(COC(=O)c1c(O)cc(O)c(C)c1C)OC2=O			inactive	inactive		MIC [2]: 50 µg/mL (≈ 116 µM); MIC [7]: 100 µg/mL (≈ 231 µM); Activity [9]: inactive
CC1(C)S[C@@H]2[C@H](NC(=O)[C@H](N)c3ccccc3)C(=O)N2[C@H]1C(=O)O [AMPICILLIN]						MIC [2]: 0.4 µg/mL (≈ 1.14 µM)
COc1cc(O)cc2c1C(=O)c1c(O)cc(C)cc1C2=O [QUESTIN]			inactive	inactive		Activity [6]: inactive; MIC [1]: 12.5 µg/mL (≈ 44 µM); Activity [10]: inactive; Activity [11]: inactive
COc1cc(OC)c2c(c1C)[C@](C)(O)[C@H](C)OC2=O	inactive	inactive	inactive	inactive	inactive	
Cc1c(O)cc(O)c2c1[C@H](C)[C@](O)(CO)OC2=O	inactive	inactive	inactive	inactive	inactive	
COc1cc(O)c2c(c1C)[C@H](C)[C@](O)(C[S+](C)[O-])OC2=O (some centres not stated)	inactive	inactive	inactive	inactive	inactive	
COc1cc(O)c2c(c1C)[C@H](C)[C@](O)(COC(=O)c1c(C)c(C)c(O)c(C)c1O)OC2=O			inactive	inactive		MIC [1]: 50 µg/mL (≈ 112 µM); MIC [2]: 25 µg/mL (≈ 56 µM); MIC [8]: 50 µg/mL (≈ 112 µM); MIC [7]: 100 µg/mL (≈ 224 µM)
